Source: PubChem BioAssay
Apaf1 activ: activators of human Apaf-1 apoptosome; activity change, negative = activation, % at 20 µM; Apaf-1 apoptosome caspase-3 activation, DEVD-Rh110 fluorescence; stronger effect = lower value; AID 489031; 330,000 compounds, 0.31% hits; O14727;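 active = activity change at or below -40% at 20 µM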
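Material: reconstituted apoptosome of Apaf-1, cytochrome c, caspase-9, procaspase-3; times: 30 min preincubation, 50 min reaction, room temperature; measured by: fluorescence, 540 nm emission, 480 nm excitation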
Rh110 act interf: Rh110 signal interference in Apaf-1 activator counter-screen; shares compounds with Apaf1 activ; Rh110 fluorescence interference, quenched caspase reaction, Ex480/Em540; AID 504616; 980 tested, under 10 active; fluorescence interference (activity change), % at 20 µM, hits read low;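 active = mean activity change at or below -40% when tested at 20 µM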
Apaf-1 act conf: Apaf-1 (human) activation, single-dose confirmed; reconstituted apoptosome caspase-3 activity, DEVD-Rh110 fluorescence; stronger effect = lower value; shares compounds with Apaf1 activ; activity change, negative = activation, % at 20 µM; 980 compounds, 5% hits;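 active = mean activity change at or below -40%, meaning activation of 40% or more, at 20 µM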
Numbers without * were called inactive; · = no result shown. These entries were drawn from the full list.

SMILES | Apaf1 activ | Rh110 act interf | Apaf-1 act conf
CCOC(=O)Cc1csc(N/C(=N/S(=O)(=O)c2ccc(Cl)cc2)c2ccccc2)n1 | 63 | · | ·
O=C(Nc1cccc([N+](=O)[O-])c1)Nc1ccc2c(c1)OCCO2 | -288* | 5 | 3
C/C(=C\c1ccccc1)C1Nc2cccc3cccc(c23)N1 | 41 | · | ·
COc1ccc2ccccc2c1C1CC(=O)N2CN(Cc3ccco3)CSC2=C1C#N (configuration not stated) | 52 | · | ·
CN(C)CCCNC(=O)C[C@H]1C[C@H](C(=O)N2CCCCC2)[C@@]2(CCc3ccccc3)c3[nH]c4ccc(Cl)cc4c3CCN2C1=O | 74 | · | ·
COc1ccccc1NC(=S)Nc1cccc2cnccc12 | 97 | · | ·
O=C(O)CC1S/C(=N/N=C/c2ccc(-c3ccc(Cl)cc3[N+](=O)[O-])o2)NC1=O (configuration not stated) | 52 | · | ·
OCCCCNc1cccc2ccccc12 | 81 | · | ·
Cc1ccc(C(=O)N/N=C/c2ccc(-c3ccccc3[N+](=O)[O-])o2)cn1 | 75 | · | ·
O=[N+]([O-])c1cncc([N+](=O)[O-])c1Nc1cccc(O)c1 | -64* | 12 | 18
CN(C)CCCNc1cc(C(C)(C)C)nc2c(-c3ccc(Cl)cc3)cnn12 | 58 | · | ·
Brc1ccc(-c2cn3nc4c(nc3n2)CCCC4)cc1 | 41 | · | ·
S=C(NCc1ccc2c(c1)OCO2)Nc1ccc2nsnc2c1 | 62 | · | ·
CC(=O)c1cc(O)c2ccccc2c1O | 58 | · | ·
O=C(CC1Nc2cccc3cccc(c23)NC1=O)Nc1ccccc1 (configuration not stated) | 96 | · | ·
COc1ccc(Cn2nc(-c3ccccc3)c(N3CCCCC3)cc2=O)cc1 | 46 | · | ·
Cc1ncc([N+](=O)[O-])n1CCN1C(=O)c2ccccc2C1=O | -144* | -3 | 9
C=CCc1cccc(/C=N/NC(=O)CNc2cccc3ccccc23)c1O | 96 | · | ·
CCC(=Nc1ccc(N)cc1)C1=C(O)C(C(=O)OC)C(C)(C)CC1=O (configuration not stated) | 61 | · | ·
O=C(CSc1nnnn1-c1ccc(C(=O)O)cc1)NC1CC1 | -324* | -3 | 7
O/N=C(\c1ccccn1)C1CC1c1ccccc1 (configuration not stated) | -63* | 16 | 15
COc1ccc(CN(C)C(C)C(=O)Nc2ccc(S(=O)(=O)N3CCCC3)cc2)c(OC)c1OC (configuration not stated) | -83* | · | ·
CC1=NN(c2ccccc2)C(=O)/C1=C/c1ccc(Cl)cc1 | 96 | · | ·
CC1=NN(c2ccc(C(=O)O)cc2)C(=O)/C1=C/c1ccc(-c2ccccc2F)o1 | 58 | · | ·
Cc1ccc(NC(=O)Nc2nnc(CSCCOc3ccc(Cl)cc3)s2)cc1 | -253* | 3 | 12
SMILES | Apaf1 activ | Rh110 act interf | Apaf-1 act conf
COc1cc(S(=O)(=O)Nc2ccccc2)ccc1NC=O | -49* | -3 | 11
CCC/C(=C1/c2ccccc2C(=O)N1c1ccccc1)c1cnc(OC)nc1 | 41 | · | ·
CC(=O)OCC(=O)[C@@]1(O)CC[C@H]2[C@@H]3CCC4=CC(=O)CC[C@]4(C)[C@H]3[C@@H](O)C[C@@]21C | -4 | · | ·
COC(=O)C1=C(C)N(Cc2ccccc2)C(=NCc2ccc(OC)cc2)N[C@H]1c1ccccc1 | 51 | · | ·
Cc1ccc2nc(-c3cccnc3)c(NC3CCCCC3)n2c1 | -50* | 5 | 14
COc1ccc(OC)c(S(=O)(=O)Oc2ccc(N)c3ccccc23)c1 | 69 | · | ·
Cc1cnc(C(=O)NC2CC(C)(C)Cc3c2cnn3-c2ccccc2)cn1 (configuration not stated) | -85* | 1 | 7
COC(=O)C1=C(C)N(CC2CC2)C(=NCc2cccc(C(F)(F)F)c2)N[C@H]1c1ccccc1 | 57 | · | ·
CC(=O)c1ccc2c(c1)C1C=CCC1C(c1ccncc1)N2 (configuration not stated) | 60 | · | ·
O=C(CNc1cccc2ccccc12)N/N=C/C(Br)=C/c1ccccc1 | 65 | · | ·
COc1cccc(-c2cc(C(=O)N3CCN(c4ccc(F)cc4)CC3)no2)c1 | -69* | -1 | 16
Nc1cccc2cnccc12 | 67 | · | ·
CCOc1ccccc1N(CC(=O)Nc1ccc(S(=O)(=O)N2CCOCC2)cc1)S(=O)(=O)c1ccc(Cl)cc1 | -68* | -1 | 10
CCCCCCSc1ccc(-c2nc3cc(C)ccn3c2NC2CCCCC2)cc1 | 47 | · | ·
CC(=O)c1cccc(NC(=S)Nc2cccc3ccccc23)c1 | 81 | · | ·
Cc1c(C)n(CCC(=O)O)c2ccccc12 | -70* | -3 | 10
CCC(C)N(C(=O)COC(=O)c1cc([N+](=O)[O-])ccc1N1CCOCC1)C1CCS(=O)(=O)C1 (configuration not stated) | 78 | · | ·
NC1=NC[C@H](Cc2ccc(O)cc2)N1CCC12CC3CC(CC(C3)C1)C2 | 49 | · | ·
OCCN1CCN(CC/C=C2/c3ccccc3Sc3ccc(Cl)cc32)CC1 | 43 | · | ·
O=c1[nH]c(Nc2ccccc2Cl)cc2ccccc12 | 98 | · | ·
Cc1cccc(N2CCN(C(=O)c3ccc4nc(-c5ccco5)c(-c5ccco5)nc4c3)CC2C)c1 (configuration not stated) | 60 | · | ·
CCOC(=O)Nc1sc2c(c1C#N)CCCC2 | -62* | -4 | 10
NS(=O)(=O)c1ccc(CCNC(=O)CCS(=O)(=O)c2ccc(Br)cc2)cc1 | -214* | · | ·
CC(=O)Nc1ccc(NC2=C/C(=N/S(=O)(=O)c3cccs3)c3ccccc3C2=O)cc1 | 90 | · | ·
COc1cc(/C=N/N=C2/C(=O)Nc3ccccc32)ccc1O | -445* | 8 | 19
SMILES | Apaf1 activ | Rh110 act interf | Apaf-1 act conf
CCCCCc1cc(=O)oc2c(C(CCN3CCCC(C)C3)c3ccc4c(c3)OCO4)c(OC)cc(OC)c12 (configuration not stated) | 66 | · | ·
O=C(N/N=C/c1ccccc1O)C1(O)c2ccccc2-c2ccccc21 | -59* | 6 | 13
COc1ccc(C(CNC(=O)COc2c(C)cc(C)cc2C)N2CCOCC2)cc1 (configuration not stated) | 66 | · | ·
COc1ccc(S(=O)(=O)Oc2ccc3cccc(N)c3c2)cc1 | 88 | · | ·
O=C(NCCCO)Nc1ccc2nc(-c3ccco3)c(-c3ccco3)nc2c1 | 57 | · | ·
Nc1ccc2cn[nH]c2c1 | 52 | · | ·
Cc1cccc(C)c1N1CCN(c2n[nH]c(N)n2)CC1 | -60* | 3 | 19
O=C(O)CC(NC(=O)c1sc2ccccc2c1Cl)c1ccc(OC2CCCC2)cc1 (configuration not stated) | 44 | · | ·
O=C(CSc1nc2ccccc2s1)N/N=C/c1ccco1 | -62* | 0 | 7
Cc1cc2ccccc2n1CCNC(=O)C1CCCCC1 | 44 | · | ·
C/C=C(\C)C(=O)NCCN1C2=NC[C@@H](Cc3ccccc3)N2C[C@@H]1Cc1ccc(OC)cc1 | 40 | · | ·
